Measured values taken from ChEMBL document CHEMBL1130067, “Pyridazinodiazepines as a high-affinity, P2-P3 peptidomimetic class of interleukin-1 beta-converting enzyme inhibitor” (J Med Chem, 1997).
Peptide text beside a SMILES is read from it. * marks the point of attachment. Cbz = O=C(OCc1ccccc1)*

Tests used:
Caspase-1 = target: T1, Caspase-1 (Homo sapiens, UniProt P29466); test: Reversible Inhibition constants against IL-1 beta converting enzyme (ICE)
T1 sequence (P29466 whole entry): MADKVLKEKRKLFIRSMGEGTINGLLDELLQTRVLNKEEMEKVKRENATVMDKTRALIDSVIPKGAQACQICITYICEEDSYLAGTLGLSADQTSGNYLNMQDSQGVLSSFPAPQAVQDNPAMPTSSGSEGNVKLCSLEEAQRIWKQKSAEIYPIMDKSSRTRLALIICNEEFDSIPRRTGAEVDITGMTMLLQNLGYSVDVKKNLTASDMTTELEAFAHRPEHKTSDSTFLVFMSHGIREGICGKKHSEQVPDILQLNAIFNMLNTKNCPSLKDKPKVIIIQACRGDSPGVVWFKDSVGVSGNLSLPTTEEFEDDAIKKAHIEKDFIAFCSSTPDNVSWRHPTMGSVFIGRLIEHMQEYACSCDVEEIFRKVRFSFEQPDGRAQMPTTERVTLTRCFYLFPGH
Summary of the method: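 Fluorescence progress curves are recorded at 37 °C over 30 min. Ki for reversible inhibitors is derived by a method from a cited reference. Determinations are in triplicate, standard error <10%.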

Caspase-1 (Homo sapiens) = target: T2, Caspase-1 (Homo sapiens) (UniProt P29466); test: Second order rate constants were tested for inhibition of IL-1 beta converting enzyme (ICE)
T2 sequence (whole entry): T1 sequence (P29466 whole entry)
Summary of the method: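 Fluorogenic progress-curve assay: ICE in 10 mM HEPES pH 7.5, 25% glycerol, 1 mM DTT, with 10 µM Suc-Tyr-Val-Ala-Asp-AMC; read at 37 °C over 30 min. Inactivation rates are taken from nonlinear progress curves by the Tian–Tsou method, giving second-order rate constants. Determinations are in triplicate, standard error <10%.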

Homo sapiens = species: Homo sapiens; test: Inhibitory concentration against IL1-beta production in human monocytes; type: functional

| SMILES | K obs / 1 (Caspase-1 (Homo sapiens)) | also measured |
| --- | --- | --- |
| CC(C)[C@H](NC(=O)OCc1ccccc1)C(=O)N[C@@H](C)C(=O)N[C@@H](CC(=O)O)C(=O)O (Cbz-Val-Ala-Asp-OH) | – | Ki (Caspase-1): 15 nM |
| O=C(O)C[C@H](NC(=O)CN1C(=O)[C@@H](NC(=O)OCc2ccccc2)COc2ccccc21)C(=O)COc1cc(C(F)(F)F)nn1-c1ccc(Cl)cc1 | 114000 M⁻¹ s⁻¹ | – |
| O=C[C@H](CC(=O)O)NC(=O)[C@@H]1CCCN2C(=O)CC[C@H](NC(=O)c3ccccc3)C(=O)N12 | – | Ki (Caspase-1): 5 nM; IC50 (Homo sapiens): 1000 nM |
| CN(C)Cc1ccc(C(=O)N[C@H]2CCC(=O)N3CCC[C@@H](C(=O)N[C@@H](CC(=O)O)C(=O)COc4cc(C(F)(F)F)nn4-c4ccc(Cl)cc4)N3C2=O)cc1 | 162000 M⁻¹ s⁻¹ | – |
| O=C(O)C[C@H](NC(=O)CN1C(=O)[C@@H](NC(=O)OCc2ccccc2)COc2ccccc21)C(=O)COC(=O)c1c(Cl)cccc1Cl | 44000 M⁻¹ s⁻¹ | – |
| O=C(O)C[C@H](NC(=O)Cn1c(-c2ccc(F)cc2)ncc(NC(=O)OCc2ccccc2)c1=O)C(=O)COC(=O)c1c(Cl)cccc1Cl | 268000 M⁻¹ s⁻¹ | – |
| O=C[C@H](CC(=O)O)NC(=O)[C@@H]1CCCN2C(=O)CC[C@H](NC(=O)c3ccc(OCC(=O)O)cc3)C(=O)N12 | – | Ki (Caspase-1): 1 nM |
| O=C(O)C[C@H](NC(=O)Cn1c(-c2ccc(F)cc2)ncc(NC(=O)OCc2ccccc2)c1=O)C(=O)COc1cc(C(F)(F)F)nn1-c1ccc(Cl)cc1 | 310000 M⁻¹ s⁻¹ | – |
| C[C@@H](C(=O)N[C@@H](CC(=O)O)C(=O)COc1cc(C(F)(F)F)nn1-c1ccccc1)N1CC[C@H](NC(=O)OCc2ccccc2)C1=O | 31800 M⁻¹ s⁻¹ | – |
| CC(C)[C@H](NC(=O)c1ccc(CN2CCN(C)CC2)cc1)C(=O)N[C@@H](C)C(=O)N[C@@H](CC(=O)O)C(=O)COc1cc(C(F)(F)F)nn1-c1ccc(Cl)cc1 | 200000 M⁻¹ s⁻¹ | – |
| CSc1ccc(C(=O)Nc2cnc(-c3ccc(F)cc3)n(CC(=O)N[C@@H](CC(=O)O)C(=O)COc3cc(C(F)(F)F)nn3-c3ccc(Cl)cc3)c2=O)cc1 | 110000 M⁻¹ s⁻¹ | – |
| O=C[C@H](CC(=O)O)NC(=O)[C@@H]1CCCN2C(=O)CC[C@H](NC(=O)OCc3ccccc3)C(=O)N12 | – | Ki (Caspase-1): 25 nM |
| O=C(O)C[C@H](NC(=O)[C@@H]1CS[C@H]2CC[C@H](NC(=O)OCc3ccccc3)C(=O)N21)C(=O)COc1cc(C(F)(F)F)nn1-c1ccccc1 | 42000 M⁻¹ s⁻¹ | – |
| O=C(O)C[C@H](NC(=O)[C@@H]1CCCN2C(=O)CC[C@H](NC(=O)OCc3ccccc3)C(=O)N12)C(=O)COc1cc(C(F)(F)F)nn1-c1ccc(Cl)cc1 | 437000 M⁻¹ s⁻¹ | – |
| CC(C)[C@H](NC(=O)c1ccc(CN2CCOCC2)cc1)C(=O)N[C@@H](C)C(=O)N[C@@H](CC(=O)O)C(=O)COc1cc(C(F)(F)F)nn1-c1ccccc1 | 186000 M⁻¹ s⁻¹ | – |
| O=C(O)C[C@H](NC(=O)[C@@H]1CCCN2C(=O)CC[C@H](NC(=O)OCc3ccccc3)C(=O)N12)C(=O)COc1cc(C(F)(F)F)nn1-c1ccccc1 | 413000 M⁻¹ s⁻¹ | – |
| CC(C)[C@H](NC(=O)OCc1ccccc1)C(=O)N[C@@H](C)C(=O)N[C@@H](CC(=O)O)C(=O)COC(=O)c1c(Cl)cccc1Cl | 432000 M⁻¹ s⁻¹ | – |
| CC(C)[C@H](NC(=O)OCc1ccccc1)C(=O)N[C@@H](C)C(=O)N[C@@H](CC(=O)O)C(=O)COc1cc(C(F)(F)F)nn1-c1ccc(Cl)cc1 | 340000 M⁻¹ s⁻¹ | – |
| CSc1ccc(C(=O)N[C@H](C(=O)N[C@@H](C)C(=O)N[C@@H](CC(=O)O)C(=O)COc2cc(C(F)(F)F)nn2-c2ccccc2)C(C)C)cc1 | 800000 M⁻¹ s⁻¹ | – |

Now from value to molecule, other results behind:

| K obs / 1 (Caspase-1 (Homo sapiens)) | SMILES | also measured |
| --- | --- | --- |
| 210000 M⁻¹ s⁻¹ | CN1CCN(Cc2ccc(C(=O)N[C@H]3CCC(=O)N4CCC[C@@H](C(=O)N[C@@H](CC(=O)O)C(=O)COC(=O)c5c(Cl)cccc5Cl)N4C3=O)cc2)CC1 | – |
| 340000 M⁻¹ s⁻¹ | Cc1nccn1Cc1ccc(C(=O)N[C@H]2CCC(=O)N3CCC[C@@H](C(=O)N[C@@H](CC(=O)O)C(=O)COC(=O)c4c(Cl)cccc4Cl)N3C2=O)cc1 | – |
| 800000 M⁻¹ s⁻¹ | O=C(O)CCCc1ccc(C(=O)N[C@H]2CCC(=O)N3CCC[C@@H](C(=O)N[C@@H](CC(=O)O)C(=O)COc4cc(C(F)(F)F)nn4-c4ccc(Cl)cc4)N3C2=O)cc1 | – |
| 572000 M⁻¹ s⁻¹ | O=C(O)C[C@H](NC(=O)[C@@H]1CCCN2C(=O)CC[C@H](NC(=O)OCc3ccccc3)C(=O)N12)C(=O)COC(=O)c1c(Cl)cccc1Cl | – |
| 1.22e+06 M⁻¹ s⁻¹ | O=C(O)CSc1ccc(C(=O)N[C@H]2CCC(=O)N3CCC[C@@H](C(=O)N[C@@H](CC(=O)O)C(=O)COc4cc(C(F)(F)F)nn4-c4ccc(Cl)cc4)N3C2=O)cc1 | – |
| 425000 M⁻¹ s⁻¹ | O=C(O)C[C@H](NC(=O)[C@@H]1CCCN2C(=O)CC[C@H](NC(=O)c3ccc(CN4CCOCC4)cc3)C(=O)N12)C(=O)COC(=O)c1c(Cl)cccc1Cl | – |
